# Bioassay records as filed in PubChem.
# Compounds with a hit are over-represented: about 2.3% of the library has one in this group of screens.
# SIAE inh: human SIAE inhibition, primary screen; Q9HAT2; SIAE FP-Rh probe binding, fluorescence polarization; inhibition, % at 9.66 µM; 370,000 compounds, 0.69% hits; AID 1053197;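 active = inhibition above a cutoff: mean of compounds within the control limits plus 3 SD of those, cut at about 17% in these data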
# Target sequence (Q9HAT2 whole entry, looked up): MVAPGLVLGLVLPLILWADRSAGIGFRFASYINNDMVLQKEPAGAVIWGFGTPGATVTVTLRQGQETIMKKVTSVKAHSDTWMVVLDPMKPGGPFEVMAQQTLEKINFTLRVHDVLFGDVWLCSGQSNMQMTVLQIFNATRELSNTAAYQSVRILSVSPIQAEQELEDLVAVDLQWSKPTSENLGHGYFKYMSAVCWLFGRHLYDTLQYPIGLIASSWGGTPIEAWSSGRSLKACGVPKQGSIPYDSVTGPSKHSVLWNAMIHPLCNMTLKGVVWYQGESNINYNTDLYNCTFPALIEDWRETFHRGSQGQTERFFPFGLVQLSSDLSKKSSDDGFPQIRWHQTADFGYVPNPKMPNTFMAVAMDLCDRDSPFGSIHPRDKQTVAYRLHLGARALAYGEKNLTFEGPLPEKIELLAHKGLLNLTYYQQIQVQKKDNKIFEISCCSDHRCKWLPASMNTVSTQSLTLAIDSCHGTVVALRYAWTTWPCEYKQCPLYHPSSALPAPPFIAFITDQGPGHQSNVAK
# ABHD4 inh: ABHD4 (mouse) inhibition, primary FP screen; 370,000 compounds, 0.54% hits; purified mABHD4, FP-Rh probe fluorescence polarization; inhibition, % at 8.92 µM;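 active = inhibition exceeding the mean over every tested compound plus 3 SD, cut at about 30% in these data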
#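 Assay system: mouse ABHD4 enzyme, wild type / Also added: fluorescent activity-based probe FP-Rh / Doses: single nominal dose of 8.92 µM, 0.89% DMSO final / Timing: 45 min compound pre-incubation plus 60 min probe step, 25 °C / Signal: FP readout, ex 525 nm / em 598 nm / Control set: S159A mutant/DMSO as 100%, compound-well median as 0%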
# HTRA1 inhibitor: HTRA1 (human) protease inhibition; Q92743; recombinant HTRA1, FP-rhodamine activity-based probe, fluorescence polarization; inhibition, % at 5.96 µM; 340,000 compounds, 0.5% hits; AID 504803; in the data active = inhibition above about 36%
# TCR CD3 inh: inhibitors of human TCR-CD3 interaction | inhibition, % at 9.4 µM | 360,000 compounds, 0.37% hits | TAMRA-labeled TCR probe fluorescence, biochemical; in the data active = inhibition above about 19%;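 also: recombinant mutant TCR 2C K166C tagged with TAMRA read by polarization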
# pPAFAH inh: inhibitors of human plasma PAF acetylhydrolase (pPAFAH). Q13093. recombinant pPAFAH, FP-rhodamine probe fluorescence polarization. inhibition, % at 3.39 µM. 330,000 compounds, 1.5% hits. AID 463082;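 active = inhibition above the mean inhibition across the screen plus 3 SD, cut at about 25% in these data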;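 also: inhibitors block binding of the rhodamine activity-based probe so polarization drops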
# A number is an active result; . = inactive; / = not tested or not shown.
SMILES,SIAE inh,ABHD4 inh,HTRA1 inhibitor,TCR CD3 inh,pPAFAH inh
CC(CS(=O)(=O)c1ccc2c(c1)NC(=O)CS2)C(=O)NCc1ccccc1Cl (stereo not drawn),.,.,.,.,.
COc1ccccc1C(=O)OCC(=O)Nc1ccc(OC(F)F)cc1,.,.,.,.,28
O=C(c1cc(-c2ccco2)on1)N1CCCc2ccccc21,.,.,.,.,25
CCOC(=O)c1c(-c2ccc(C)o2)csc1NC(=O)CSc1nncs1,.,.,.,.,25
CCN(CC)c1ccc(NC(=O)CSc2nc(C3CC3)nc3ccccc23)cc1C,.,.,.,.,31
Cc1ccc(NC(=O)CCC(=O)c2ccccc2)cc1,.,.,.,.,/
CCc1ccccc1N1CSC2=C(C#N)C(c3cc(OC)c(OC)cc3OC)CC(=O)N2C1 (stereo not drawn),.,.,.,.,25
O=C(OC12CCCN(C1)/C(=C/c1ccccc1)C2)c1ccc(F)cc1 (stereo not drawn),.,.,/,/,/
N/C(Cc1ccccc1)=N\OC(=O)c1cccc2ccccc12,.,.,.,.,.
CC(Oc1ccccc1)C(=O)Nc1nnc(S(=O)(=O)Nc2ccccc2)s1 (stereo not drawn),.,.,.,.,28.6
CC1CCCCC1NC(=O)COC(=O)c1ccc2ccccc2n1 (stereo not drawn),.,.,.,.,27.0
CC1(OC(=O)c2cccs2)C(=O)C=C2C=C(c3ccsc3)OC=C2C1=O (stereo not drawn),/,/,/,/,56
O=C(CCCC(=O)Nc1cccc(Br)c1)N/N=C/c1cc([N+](=O)[O-])ccc1O,.,.,.,.,.
C[C@H]1COc2cc(Br)ccc2S(=O)(=O)N1Cc1cn(Cc2ccc(Cl)cc2)nn1,.,.,/,/,/
COc1ccc(NC(=O)COC(=O)Cc2ccsc2)c(OC)c1,.,.,.,.,30
CC(Oc1ccccc1)C(=O)N=C1SC2CS(=O)(=O)CC2N1Cc1ccc(F)cc1 (stereo not drawn),.,.,.,.,26
CN(C)S(=O)(=O)c1cc(NC(=O)COC(=O)CC2CC3CCC2C3)ccc1Cl (stereo not drawn),.,.,.,.,26
COC(=O)C1=C(C)N(Cc2cccc(C(F)(F)F)c2)C(=NCc2ccc3c(c2)OCO3)NC1c1cccc(F)c1 (stereo not drawn),.,.,/,.,/
CCOc1cc(/C=N\NC(=O)c2ccc(NC(=O)C(C)(C)C)cc2)ccc1OC(=O)c1ccc(C)cc1,.,.,.,.,.
COC1=C[C@H](C(=O)NC2CCN(Cc3ccccc3)CC2)C(C)C(c2ccccc2)CC1=O (stereo partly drawn),.,.,/,/,/
O=C(CCNS(=O)(=O)c1ccccc1)OCc1nnc(-c2ccccc2)o1,.,.,.,.,30
CC(C)C1Cc2[nH][nH]c(=O)c2C(C2CC2)O1 (stereo not drawn),.,.,/,.,/
CCOc1ccccc1C(=O)N[C@H](C(=O)OCc1csc(CC(=O)Nc2ccc(C)cc2)n1)C(C)C,.,.,.,.,33
Cc1ccc2occ(/C=N/O)c(=O)c2c1,.,.,.,.,.
COc1ccc(C2CC(c3ccccc3)=NN2c2ccc(N)cc2)cc1 (stereo not drawn),.,.,.,.,25.8
SMILES,SIAE inh,ABHD4 inh,HTRA1 inhibitor,TCR CD3 inh,pPAFAH inh
COC(=O)[C@]12CCCCC=C1N(Cc1ccco1)C(=O)[C@H](CC(=O)N1CCCCC1)C2,.,.,/,.,/
CC(C)COC(=O)N1CCCCC1c1cc(C(=O)NC(C)C)no1 (stereo not drawn),.,.,/,.,/
Cc1cc(=O)oc2cc(OCC(=O)OCC(=O)Nc3ccccc3Br)ccc12,.,.,.,.,.
Cc1ccc(/C=C2\SC(=S)N(NS(=O)(=O)c3ccc(C)cc3)C2=O)cc1,.,.,.,.,.
O=C(COC(=O)CCNS(=O)(=O)c1ccccc1F)Nc1nnc(-c2ccccc2)o1,.,.,.,.,33
COc1cccc(C(=O)Nc2ccc3c(c2)OC[C@H](C)N(C(=O)C2CCCC2)C[C@@H](C)[C@@H](OC)CN(C)C3=O)c1,.,.,/,.,/
O=S(=O)(Nc1ccc(Cc2ccncc2)cc1)c1ccc(Br)s1,.,.,.,.,26.3
COc1ccc(C)cc1NC(=O)c1ccc(NS(=O)(=O)c2cccs2)cc1,.,.,.,.,32
CCc1ccc(C(=O)/C=C/c2ccc([N+](=O)[O-])o2)cc1,.,.,.,.,26.7
O=C(/C=C/c1ccccc1[N+](=O)[O-])OCC(=O)c1ccccc1,.,.,.,.,25.3
COc1cccc(C2c3c(ncn(-c4ccccc4)c3=N)Oc3ccc4ccccc4c32)c1 (stereo not drawn),.,.,/,/,/
CC(=O)Nc1ccc(S(=O)(=O)NCCC(=O)OCc2nnc(-c3ccccc3)o2)cc1,.,.,.,.,.
CNc1nc(NCc2ccccc2)c2ccccc2n1,.,.,.,.,.
C=CCN1C(=O)[C@@H](CC(=O)NCCCC)[C@]2(C(=O)OC)CCCCC=C12,.,.,/,/,/
COc1ccc(C2=NN(c3nc(-c4ccc(CNC(C)=O)cc4)cs3)C(c3ccco3)C2)cc1 (stereo not drawn),.,.,.,.,25
COc1ccc(C(=O)O)cc1S(=O)(=O)Nc1ccc(C)cc1,.,.,.,.,.
COCCCNc1ncnc2ccc(C)cc12,.,.,.,.,25
Cc1cccc(NC(=O)CCS(=O)(=O)c2ccccc2)c1C,.,.,/,/,/
CCOC(=O)Cc1csc(NC(=O)c2sc3nc4ccc(CC)cc4cc3c2N)n1,.,.,.,.,34
O=S(=O)(Nc1nc(-c2ccccc2)cs1)c1cc(Cl)ccc1Cl,.,.,.,.,28
COC(=O)N[C@H](C(=O)N[C@@H](Cc1ccccc1)[C@@H](O)CN(Cc1ccc(-c2ccccn2)cc1)NC(=O)[C@@H](NC(=O)OC)C(C)(C)C)C(C)(C)C,.,.,/,/,/
Nc1c(C(=O)Nc2ccccc2)sc2nc(N3CCOCC3)c3c(c12)CCCC3,.,.,.,.,/
O=C(COc1coc(CN2CCc3ccccc3C2)cc1=O)Nc1cccc(F)c1,.,.,.,.,30
